In ChEMBL document CHEMBL1154414, “In vitro and in vivo activities of T-705 against arenavirus and bunyavirus infections” (Antimicrob Agents Chemother, 2007):
Active and inactive are the calls of the source. No cut-off for these calls is given here.

Key:
Punta Toro virus [1] = assay: Antiviral activity against 5000 PFU Punta Toro virus Adames infected C57BL/6 mouse assessed as mean viral titer per 0.1 g of liver at 10 mg/kg, po twice daily administered 24 hrs post viral challenge measured on day 3 of viral infection; format: functional
Outline: (§1)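 Mice were infected subcutaneously with PTV and dosed by oral gavage twice daily; 5 per group (10 placebo) were killed on day 3 or 4. Liver homogenate or serum was serially diluted onto triplicate LLC-MK2 monolayers, and CPE was read 6–8 days later. 50% endpoints gave log10 CCID50 per 0.1 g liver or 0.1 ml serum. Detection range was 2.8–9.5; undetectable samples were assigned <2.8.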

Punta Toro virus [2] = assay: Antiviral activity against 50 PFU Punta Toro virus Adames infected C57BL/6 mouse assessed as survival at 30 mg/kg, po twice daily for 5 days administered 24 hrs post viral challenge; format: functional, organism-based; design: dose 30 mg/kg
Outline: (§2)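 Groups of 15 mice (25–30 placebo) were inoculated subcutaneously with PTV. Drug in 0.4% carboxymethylcellulose was given by oral gavage twice daily.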

Punta Toro virus [3] = assay: Antiviral activity against 50 PFU Punta Toro virus Adames infected C57BL/6 mouse assessed as animals with detectable virus level in liver at 30 mg/kg, po twice daily administered 24 hrs post viral challenge measured on day 3 of viral infection; format: functional
Outline: (§3)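 T-705 was suspended in 0.4% carboxymethylcellulose and given by oral gavage twice daily. Mice were infected subcutaneously with PTV. Five mice per group (10 placebo) were sacrificed on day 3 or 4. Liver homogenate or serum was serially diluted onto triplicate LLC-MK2 monolayers, and CPE was read at 6–8 days. The detection limit was 2.8 log10 CCID50 per 0.1 g liver or 0.1 ml serum.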

Punta Toro virus [4] = assay: Antiviral activity against 50 PFU Punta Toro virus Adames infected C57BL/6 mouse assessed as mean serum ALT levels at 30 mg/kg, po twice daily administered 24 hrs post viral challenge measured on day 3 of viral infection; format: functional
Outline: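 Subcutaneous PTV infection was followed by oral gavage twice daily with drug suspended in 0.4% CMC. Serum was collected from 5 sacrificed mice per group (10 placebo) on day 3 or 4. ALT activity was measured by kinetic assay, and sham-infected mice set the baselines.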

Punta Toro virus [5] = assay: Antiviral activity against Punta Toro virus Adames infected Syrian golden hamster assessed as mean day of death at 60 mg/kg, po twice daily for 6 days administered 4 hrs before viral challenge; format: functional
Punta Toro virus [6] = assay: Antiviral activity against 500 PFU Punta Toro virus Adames infected C57BL/6 mouse assessed as mean day of death at 100 mg/kg, po twice daily for 5 days administered 4 hrs before viral challenge; format: functional; outline: as §2
Punta Toro virus [7] = assay: Antiviral activity against 500 PFU Punta Toro virus Adames infected C57BL/6 mouse assessed as mean viral titer per 0.1 g of liver at 100 mg/kg, po administered 4 hrs before viral challenge measured on day 4 of viral infection; format: functional; outline: as §1
Punta Toro virus [8] = assay: Antiviral activity against 500 PFU Punta Toro virus Adames infected C57BL/6 mouse assessed as mean viral titer per 0.1 g of liver at 25 mg/kg, po administered 4 hrs before viral challenge measured on day 4 of viral infection; format: functional; outline: as §1
Punta Toro virus [9] = assay: Antiviral activity against 500 PFU Punta Toro virus Adames infected C57BL/6 mouse assessed as mean viral titer per 0.1 mL of serum at 50 mg/kg, po twice daily administered 4 hrs before viral challenge measured on day 4 of viral infection; format: functional; outline: as §1
Pichinde virus [10] = assay: Antiviral activity against Pichinde virus An 4763 infected Syrian golden hamster assessed as mean serum ALT levels at 50 mg/kg, po twice daily for 7 days administered 24 hrs post viral-challenge measured on day 7 of viral infection; format: functional
Outline: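 Hamsters were challenged intraperitoneally (bilateral, 65 PFU) and given twice-daily oral gavage doses (0.4% CMC vehicle). Five per group were sacrificed on day 7 and serum was collected. Serum ALT activity was measured by kinetic assay. Three sham-infected animals set the baselines.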

Influenza A virus = assay: Antiviral activity against influenza A virus; format: functional, organism-based
Punta Toro virus [11] = assay: Antiviral activity against 500 PFU Punta Toro virus Adames infected C57BL/6 mouse assessed as mean day of death at 30 mg/kg, po twice daily for 5 days administered 24 hrs post viral challenge; format: functional; outline: as §2
Pichinde virus [12] = assay: Antiviral activity against Pichinde virus An 4763 infected Syrian golden hamster assessed as mean day of death at 15 mg/kg, po twice daily for 7 days administered 4 hrs before viral-challenge; format: functional
Pichinde virus [13] = assay: Antiviral activity against Pichinde virus An 4763 infected Syrian golden hamster assessed as animals with detectable virus level in liver at 30 mg/kg, po twice daily for 7 days administered 4 hrs before viral-challenge measured on day 7 of viral infection; format: functional
Pichinde virus [14] = assay: Antiviral activity against Pichinde virus An 4763 infected Syrian golden hamster assessed as animals with detectable virus level in serum at 15 mg/kg, po twice daily for 7 days administered 4 hrs before viral-challenge measured on day 7 of viral infection; format: functional
Outline: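 Hamsters (groups of 15, placebo 25-30) were dosed orally by gavage twice daily (drug suspended in 0.4% CMC) after bilateral intraperitoneal challenge with 65 PFU. Five per group were killed on day 7. Liver homogenate or serum was serially diluted onto triplicate B-SC-1 wells, CPE was read at 6-8 days, and the 50% endpoint was taken. Range was 2.8-9.5 log10 CCID50/0.1 g or 0.1 ml, with undetectable assigned <2.8.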

Pichinde virus [15] = assay: Antiviral activity against Pichinde virus An 4763 infected Syrian golden hamster assessed as mean serum ALT levels at 15 mg/kg, po twice daily for 7 days administered 4 hrs before viral-challenge measured on day 7 of viral infection; format: functional
Punta Toro virus [16] = assay: Antiviral activity against 500 PFU Punta Toro virus Adames infected C57BL/6 mouse assessed as mean viral titer per 0.1 mL of serum at 25 mg/kg, po twice daily administered 4 hrs before viral challenge measured on day 4 of viral infection; format: functional; outline: as §1
Punta Toro virus [17] = assay: Antiviral activity against 500 PFU Punta Toro virus Adames infected C57BL/6 mouse assessed as mean viral titer per 0.1 mL of serum at 75 mg/kg, po twice daily administered 4 hrs before viral challenge measured on day 4 of viral infection; format: functional; outline: as §1
Punta Toro virus [18] = assay: Antiviral activity against 500 PFU Punta Toro virus Adames infected C57BL/6 mouse assessed as mean day of death at 5 mg/kg, po twice daily for 5 days administered 4 hrs before viral challenge; format: functional; outline: as §2
Punta Toro virus [19] = assay: Antiviral activity against 500 PFU Punta Toro virus Adames infected C57BL/6 mouse assessed as animals with detectable virus level in liver at 5 mg/kg, po twice daily administered 4 hrs before viral challenge measured on day 3 of viral infection; format: functional; outline: as §3
Pichinde virus [20] = assay: Antiviral activity against Pichinde virus An 4763 infected Syrian golden hamster assessed as animals with detectable virus level in serum at 40 mg/kg, po twice daily for 7 days administered 4 hrs before viral-challenge measured on day 7 of viral infection; format: functional
Punta Toro virus [21] = assay: Antiviral activity against 500 PFU Punta Toro virus Adames infected C57BL/6 mouse assessed as protection against viral infection at 75 mg/kg, po twice daily for 5 to 7 days; format: functional
Outline: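 PTV was inoculated subcutaneously into mice in groups of 15 (25–30 placebo). Dosing was by oral gavage twice daily for 5–7 days, with T-705 suspended in 0.4% CMC and ribavirin in saline. Remaining animals were observed 21–28 days for survival and day of death. Test doses had first been checked for tolerance in uninfected animals.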

NC(=O)c1nc(F)cnc1O [FAVIPIRAVIR]
log10CCID50 (Punta Toro virus [1]): <2.9
Activity (Punta Toro virus [2]): Active
Activity (Punta Toro virus [3]): 40%
Activity (Punta Toro virus [4]): 199 IU/L
Activity (Punta Toro virus [5]): 6 days
Activity (Punta Toro virus [6]): >21 days
log10CCID50 (Punta Toro virus [7]): <2.8
log10CCID50 (Punta Toro virus [8]): <2.8
log10CCID50 (Punta Toro virus [9]): <3.1
Activity (Pichinde virus [10]): 61 IU/L
EC50 (Influenza A virus): 83 nM
Activity (Punta Toro virus [11]): 5 days
Activity (Pichinde virus [12]): 11.1 days
Activity (Pichinde virus [13]): 100%
Activity (Pichinde virus [14]): 80%
Activity (Pichinde virus [15]): 1220 IU/L
log10CCID50 (Punta Toro virus [16]): <3.3
log10CCID50 (Punta Toro virus [17]): <3.3
Activity (Punta Toro virus [18]): 4.9 days
Activity (Punta Toro virus [19]): 0%

NC(=O)c1ncn([C@@H]2O[C@H](CO)[C@@H](O)[C@H]2O)n1 [RIBAVIRIN]
log10CCID50 (Punta Toro virus [1]): <2.8
Activity (Punta Toro virus [2]): Active
Activity (Punta Toro virus [3]): 20%
Activity (Punta Toro virus [4]): 131 IU/L
Activity (Pichinde virus [10]): 26 IU/L
Activity (Punta Toro virus [11]): 5.3 days
Activity (Pichinde virus [20]): 40%
Activity (Punta Toro virus [21]): 100%
